Measured values: ChEMBL document CHEMBL1132386, “Mixture-based synthetic combinatorial libraries” (J Med Chem, 1999)

Assays:
[1] = molecular target: Kappa-type opioid receptor (Cavia porcellus) (UniProt P41144); test: Inhibitory activity for kappa opioid receptor
Mu-type opioid receptor = Mu-type opioid receptor (Homo sapiens, UniProt P35372); test: Antagonistic activity towards Opioid receptor mu 1; assay type: functional
[2] = molecular target: GABA-A receptor; anion channel; test: Inhibition of binding to GABA-A Benzodiazepine receptor; assay type: protein-complex assay
[3] = molecular target: T1, Adenosine deaminase (Homo sapiens) (UniProt P00813)
T1 sequence (whole entry): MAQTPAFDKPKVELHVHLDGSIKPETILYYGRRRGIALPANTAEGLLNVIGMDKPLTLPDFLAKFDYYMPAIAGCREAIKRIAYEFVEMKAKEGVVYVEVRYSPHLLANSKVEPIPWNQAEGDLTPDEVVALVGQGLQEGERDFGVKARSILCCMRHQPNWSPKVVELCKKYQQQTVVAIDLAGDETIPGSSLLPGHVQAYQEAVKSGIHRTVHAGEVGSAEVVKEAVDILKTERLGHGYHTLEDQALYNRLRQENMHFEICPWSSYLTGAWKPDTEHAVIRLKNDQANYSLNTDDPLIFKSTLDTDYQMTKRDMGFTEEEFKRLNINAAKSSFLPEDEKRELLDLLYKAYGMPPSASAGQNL

[4] = molecular target: Sigma non-opioid intracellular receptor 1 (Homo sapiens, UniProt Q99720); test: Inhibitory activity towards Sigma opioid receptor type 1
Chain of Sigma non-opioid intracellular receptor 1 (Q99720 whole entry): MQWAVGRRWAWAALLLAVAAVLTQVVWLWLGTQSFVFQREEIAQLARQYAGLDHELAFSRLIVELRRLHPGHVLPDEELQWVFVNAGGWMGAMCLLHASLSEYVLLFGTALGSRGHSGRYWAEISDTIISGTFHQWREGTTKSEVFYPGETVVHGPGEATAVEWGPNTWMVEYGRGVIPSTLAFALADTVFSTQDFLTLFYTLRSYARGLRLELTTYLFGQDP

[5] = molecular target: Kappa-type opioid receptor (Cavia porcellus, UniProt P41144); test: Inhibition of Opioid receptor kappa 1 binding
Chain of Kappa-type opioid receptor (P41144 whole entry): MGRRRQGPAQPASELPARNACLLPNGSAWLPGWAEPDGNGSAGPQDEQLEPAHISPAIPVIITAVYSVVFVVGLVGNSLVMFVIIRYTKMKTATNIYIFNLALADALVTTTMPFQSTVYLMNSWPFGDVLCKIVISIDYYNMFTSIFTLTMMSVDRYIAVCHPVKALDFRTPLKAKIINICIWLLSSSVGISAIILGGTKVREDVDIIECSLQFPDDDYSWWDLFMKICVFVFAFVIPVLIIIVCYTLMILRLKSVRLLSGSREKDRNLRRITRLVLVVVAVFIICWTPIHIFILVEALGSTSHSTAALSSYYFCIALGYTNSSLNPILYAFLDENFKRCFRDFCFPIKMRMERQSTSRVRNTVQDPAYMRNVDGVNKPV
Procedure, shortened: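 Kappa opioid radioreceptor binding in guinea pig brain homogenate with 3 nM [3H]U69,593 as radioligand, incubated 2.5 h at 25°C. Library mixtures were screened at 4 μg/mL. Data were normalized to percent inhibition using background and total binding.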

[6] = Enzyme inhibitory activity towards Matrix metalloproteases
Acetylcholinesterase = Acetylcholinesterase (Homo sapiens, UniProt P22303); test: Enzyme inhibitory activity towards Acetylcholinesterase
Chain of Acetylcholinesterase (P22303 whole entry): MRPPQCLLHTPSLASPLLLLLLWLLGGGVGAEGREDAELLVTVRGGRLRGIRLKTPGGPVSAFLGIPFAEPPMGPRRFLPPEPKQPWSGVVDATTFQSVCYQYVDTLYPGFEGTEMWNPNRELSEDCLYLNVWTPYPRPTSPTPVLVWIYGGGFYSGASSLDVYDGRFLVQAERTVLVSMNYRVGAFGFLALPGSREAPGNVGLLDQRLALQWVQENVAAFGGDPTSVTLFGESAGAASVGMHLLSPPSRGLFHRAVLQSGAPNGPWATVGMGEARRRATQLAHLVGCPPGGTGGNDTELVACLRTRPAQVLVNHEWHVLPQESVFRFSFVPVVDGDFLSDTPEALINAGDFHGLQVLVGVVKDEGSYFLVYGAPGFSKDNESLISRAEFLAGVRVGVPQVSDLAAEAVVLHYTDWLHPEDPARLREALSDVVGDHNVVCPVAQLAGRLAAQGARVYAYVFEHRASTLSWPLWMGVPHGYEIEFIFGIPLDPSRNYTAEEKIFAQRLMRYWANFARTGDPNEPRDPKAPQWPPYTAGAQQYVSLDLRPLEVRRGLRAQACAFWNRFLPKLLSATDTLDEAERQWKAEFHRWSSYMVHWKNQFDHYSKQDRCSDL

Chain of Kappa-type opioid receptor (Cavia porcellus) (P41144 whole entry, looked up): as the sequence (P41144 whole entry) above
Chain of Mu-type opioid receptor (P35372 whole entry): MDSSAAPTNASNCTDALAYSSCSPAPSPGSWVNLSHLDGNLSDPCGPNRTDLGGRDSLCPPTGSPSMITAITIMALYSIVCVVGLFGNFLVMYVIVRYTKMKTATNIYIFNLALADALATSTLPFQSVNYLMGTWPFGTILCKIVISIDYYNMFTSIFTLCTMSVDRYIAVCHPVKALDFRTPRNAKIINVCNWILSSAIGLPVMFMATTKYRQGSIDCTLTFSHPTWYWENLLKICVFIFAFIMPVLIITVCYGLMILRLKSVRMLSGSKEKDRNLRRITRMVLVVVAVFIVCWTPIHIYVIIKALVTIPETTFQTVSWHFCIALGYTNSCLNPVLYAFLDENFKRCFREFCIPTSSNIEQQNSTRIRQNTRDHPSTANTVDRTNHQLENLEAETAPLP

SMILES | IC50 [1] | also measured
CC(C)C[C@@H]1CN2C(=NC[C@@H]2C)N1C(C)C12CC3CC(CC(C3)C1)C2 (stereo partly drawn) | 3640 nM | 
CCCCCC(C)N (stereo not drawn) [TUAMINOHEPTANE] |  | IC50 (Mu-type opioid receptor): 14 nM
O=c1cc(-c2ccccc2)oc2ccccc12 [FLAVONE] |  | Ki [2]: 17 nM
CC(C)C[C@@H]1CN2C(=NC[C@@H]2C2CCCCC2)N1CCCC1CCCCC1 | 3740 nM | 
Nc1ncnc2c1ncn2[C@@H]1O[C@H](CO)[C@@H](O)[C@H]1O |  | Ka [3]: 1e+08 M⁻¹
O=C1CNC(=O)N1 [HYDANTOIN] |  | IC50 [4]: 62 nM
CC(C)C[C@@H]1CN2C(=NC[C@@H]2C2CCCCC2)N1CC1CCC(C)CC1 (stereo partly drawn) | 999 nM | IC50 [5]: 3680 nM
C1CCC([C@H]2CN3C(=NC[C@@H]3C3CCCCC3)N2CCC2CC3CCC2C3)CC1 (stereo partly drawn) | 560 nM | 
CC(N1C2=NC[C@H](C)N2C[C@@H]1C1CCCCC1)C12CC3CC(CC(C3)C1)C2 (stereo partly drawn) | 1940 nM | 
CC1CCC(CN2C3=NC[C@H](C)N3C[C@@H]2C2CCCCC2)CC1 (stereo partly drawn) | 5060 nM | 
CC(C)C[C@@H]1CN2C(=NC[C@H]2C2CCCCC2)N1CC1CCC(C)CC1 (stereo partly drawn) | 738 nM | 
O=C1CNC(=O)CN1 [DIKETOPIPERAZINE] |  | IC50 [6]: 30000 nM
CC(C)C[C@@H]1CN2C(=NC[C@@H]2C2CCCCC2)N1C(C)C12CC3CC(CC(C3)C1)C2 (stereo partly drawn) | 1210 nM | 
NC(=O)O [CARBAMIC ACID] |  | IC50 (Acetylcholinesterase): 67000 nM
c1cc2c(cn1)CCCC2 [5,6,7,8-TETRAHYDROISOQUINOLINE] |  | IC50 [4]: 56 nM
CC(N1C2=NC[C@H](C3CCCCC3)N2C[C@@H]1C1CCCCC1)C12CC3CC(CC(C3)C1)C2 (stereo partly drawn) | 1490 nM | 
C1CCC([C@H]2CN3C(=NC[C@H]3C3CCCCC3)N2CCC2CC3CCC2C3)CC1 (stereo partly drawn) | 524 nM | 
CC(N1C2=NC[C@@H](C3CCCCC3)N2C[C@@H]1C1CCCCC1)C12CC3CC(CC(C3)C1)C2 (stereo partly drawn) | > 10000 nM | 
CC(C)C[C@@H]1CN2C(=NC[C@@H]2C)N1CCCC1CCCCC1 | 5440 nM | 
CC(C)C[C@@H]1CN2C(=NC[C@H]2C2CCCCC2)N1CCCC1CCCCC1 | 1770 nM | 
CC(C)C[C@@H]1CN2C(=NC[C@@H]2C)N1CCC1CC2CCC1C2 (stereo partly drawn) | 2310 nM | 
CC(C)C[C@@H]1CN2C(=NC[C@H]2C2CCCCC2)N1C(C)C12CC3CC(CC(C3)C1)C2 (stereo partly drawn) | 1750 nM | 
